One block for each compound: values may come before it.
Legend:
[1] = tested on: Malme-3M; assay: Antiproliferative activity against human Malme-3M cells assessed as cell growth inhibition measured after 48 hrs by SRB assay
[2] = tested on: LOX IMVI; assay: Antiproliferative activity against human LOX IMVI cells assessed as cell growth inhibition measured after 48 hrs by SRB assay
[3] = tested on: SK-MEL-5; assay: Antiproliferative activity against human SK-MEL-5 cells assessed as total growth inhibition measured after 48 hrs by SRB assay; settings: SK-MEL-5, 48 h
[4] = tested on: Panel renal (Carcinoma cell lines); assay: Antiproliferative activity against human Panel renal (Carcinoma cell lines) assessed as cell growth inhibition measured after 48 hrs by SRB assay
[5] = target: RAF proto-oncogene serine/threonine-protein kinase (Homo sapiens, UniProt P04049); assay: Inhibition of human wild type CRAF using myelin basic protein as substrate in presence of [gamma-33P]ATP incubated for 40 mins by scintillation counting method
Chain of RAF proto-oncogene serine/threonine-protein kinase (P04049 whole entry): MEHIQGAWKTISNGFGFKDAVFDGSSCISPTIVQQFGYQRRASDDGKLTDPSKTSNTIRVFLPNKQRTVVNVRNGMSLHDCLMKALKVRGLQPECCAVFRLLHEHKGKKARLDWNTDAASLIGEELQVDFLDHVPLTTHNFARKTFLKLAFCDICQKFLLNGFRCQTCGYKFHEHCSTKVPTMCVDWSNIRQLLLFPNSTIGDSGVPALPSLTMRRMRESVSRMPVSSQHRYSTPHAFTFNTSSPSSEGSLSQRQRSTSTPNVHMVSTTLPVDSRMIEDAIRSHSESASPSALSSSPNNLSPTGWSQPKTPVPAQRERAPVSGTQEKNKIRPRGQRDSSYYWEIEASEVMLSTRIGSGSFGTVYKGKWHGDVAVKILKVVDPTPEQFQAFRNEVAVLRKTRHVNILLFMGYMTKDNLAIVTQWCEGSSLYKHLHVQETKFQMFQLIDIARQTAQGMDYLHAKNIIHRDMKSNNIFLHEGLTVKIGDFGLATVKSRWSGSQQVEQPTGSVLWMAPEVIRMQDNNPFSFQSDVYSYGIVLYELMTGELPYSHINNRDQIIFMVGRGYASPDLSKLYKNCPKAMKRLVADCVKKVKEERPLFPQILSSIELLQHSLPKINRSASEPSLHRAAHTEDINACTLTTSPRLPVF

[6] = tested on: MDA-MB-435; assay: Antiproliferative activity against human MDA-MB-435 cells assessed as total growth inhibition measured after 48 hrs by SRB assay; settings: MDA-MB-435, 48 h
[7] = target: Serine/threonine-protein kinase B-raf (Homo sapiens, UniProt P15056, V600E); assay: Inhibition of human BRAF V600E mutant using myelin basic protein as substrate in presence of [gamma-33P]ATP incubated for 40 mins by scintillation counting method
Chain of Serine/threonine-protein kinase B-raf (Homo sapiens, UniProt P15056, V600E) (P15056 2-766 V600E limits assumed): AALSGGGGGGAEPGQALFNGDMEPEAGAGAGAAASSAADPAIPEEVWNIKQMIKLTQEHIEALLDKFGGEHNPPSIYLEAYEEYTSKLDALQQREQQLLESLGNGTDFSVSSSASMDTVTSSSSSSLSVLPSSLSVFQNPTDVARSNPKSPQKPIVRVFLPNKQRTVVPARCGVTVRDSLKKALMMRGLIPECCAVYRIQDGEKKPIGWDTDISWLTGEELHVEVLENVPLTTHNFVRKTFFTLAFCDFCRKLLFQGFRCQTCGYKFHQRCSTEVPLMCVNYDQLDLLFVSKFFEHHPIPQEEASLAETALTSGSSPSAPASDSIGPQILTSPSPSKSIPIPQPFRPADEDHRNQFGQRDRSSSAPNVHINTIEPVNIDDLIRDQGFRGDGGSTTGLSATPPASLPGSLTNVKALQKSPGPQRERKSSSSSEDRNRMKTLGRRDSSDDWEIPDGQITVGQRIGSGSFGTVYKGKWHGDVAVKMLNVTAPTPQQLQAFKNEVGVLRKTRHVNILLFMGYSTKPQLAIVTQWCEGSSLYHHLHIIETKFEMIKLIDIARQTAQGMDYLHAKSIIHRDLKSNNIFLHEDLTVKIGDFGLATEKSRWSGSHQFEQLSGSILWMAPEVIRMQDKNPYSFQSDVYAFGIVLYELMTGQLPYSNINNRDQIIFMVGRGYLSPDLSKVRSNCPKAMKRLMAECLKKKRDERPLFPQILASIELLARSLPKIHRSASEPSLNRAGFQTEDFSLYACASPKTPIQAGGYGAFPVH
In short: (§1)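 Radiometric kinase assay run at Reaction Biology. Kinase (5−10 mU) in 25 mM Tris pH 7.5, 0.02 mM EGTA, 10 mM magnesium acetate with 0.66 mg/mL myelin basic protein and [γ-33P]ATP at 1 μM ATP. Reaction started with Mg-ATP and run 40 min at room temperature, then stopped with 3% phosphoric acid. Spotted on P30 filtermat, washed, scintillation counted.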

[8] = Cytotoxicity against human BJ cells assessed as cell growth inhibition incubated for 48 hrs by MTT assay; type: toxicity, cell-based
In short: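 BJ1 normal skin fibroblasts were seeded at 10 × 10³ cells/well with compound in triplicate wells and grown in DMEM-F12 at 37 °C, 5% CO₂, across an eight-point dilution series. Growth inhibition was calculated as (1 − T/C) × 100, and IC50 was taken from the dose–response curve.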

[9] = target: Serine/threonine-protein kinase B-raf (Homo sapiens, UniProt P15056); assay: Inhibition of human wild type BRAF using myelin basic protein as substrate in presence of [gamma-33P]ATP incubated for 40 mins by scintillation counting method; in short: as §1
Chain of Serine/threonine-protein kinase B-raf (Homo sapiens, UniProt P15056) (P15056 whole entry): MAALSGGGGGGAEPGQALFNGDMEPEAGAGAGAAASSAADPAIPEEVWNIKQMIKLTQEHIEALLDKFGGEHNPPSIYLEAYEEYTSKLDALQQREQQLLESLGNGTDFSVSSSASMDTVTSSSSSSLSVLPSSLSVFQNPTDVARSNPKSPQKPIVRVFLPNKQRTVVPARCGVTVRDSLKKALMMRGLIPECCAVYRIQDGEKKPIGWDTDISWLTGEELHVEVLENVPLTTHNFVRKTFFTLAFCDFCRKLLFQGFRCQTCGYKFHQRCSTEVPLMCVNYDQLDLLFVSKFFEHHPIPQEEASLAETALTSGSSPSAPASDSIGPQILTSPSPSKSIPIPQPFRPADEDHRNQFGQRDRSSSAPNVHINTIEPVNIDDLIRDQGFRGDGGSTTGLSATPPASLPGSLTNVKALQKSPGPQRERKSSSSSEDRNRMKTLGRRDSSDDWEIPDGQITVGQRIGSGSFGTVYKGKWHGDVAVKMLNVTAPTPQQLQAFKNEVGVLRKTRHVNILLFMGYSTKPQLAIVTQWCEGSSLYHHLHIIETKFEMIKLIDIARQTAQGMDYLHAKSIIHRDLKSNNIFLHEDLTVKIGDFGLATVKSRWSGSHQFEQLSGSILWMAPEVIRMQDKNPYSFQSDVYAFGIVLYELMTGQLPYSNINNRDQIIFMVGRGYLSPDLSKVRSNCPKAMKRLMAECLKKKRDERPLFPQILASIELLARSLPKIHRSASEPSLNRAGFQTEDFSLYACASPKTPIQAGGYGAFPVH

[10] = tested on: Malme-3M; assay: Antiproliferative activity against human Malme-3M cells assessed as total growth inhibition measured after 48 hrs by SRB assay
[11] = tested on: Panel melanoma (Carcinoma cell lines); assay: Antiproliferative activity against human Panel melanoma (Carcinoma cell lines) assessed as cell growth inhibition measured after 48 hrs by SRB assay
[12] = tested on: Panel colon (Carcinoma cell lines); assay: Antiproliferative activity against human Panel colon (Carcinoma cell lines) assessed as cell growth inhibition measured after 48 hrs by SRB assay
[13] = in vitro; settings: human, BJ cells and Malme-3M cells
[14] = tested on: MDA-MB-435; assay: Antiproliferative activity against human MDA-MB-435 cells assessed as cell growth inhibition measured after 48 hrs by SRB assay; settings: MDA-MB-435, 48 h
[15] = tested on: UACC-257; assay: Antiproliferative activity against human UACC-257 cells assessed as total growth inhibition measured after 48 hrs by SRB assay; settings: UACC-257, 48 h
[16] = tested on: SK-MEL-2; assay: Antiproliferative activity against human SK-MEL-2 cells assessed as cell growth inhibition measured after 48 hrs by SRB assay; settings: SK-MEL-2, 48 h
[17] = tested on: M14; assay: Antiproliferative activity against human M14 cells assessed as total growth inhibition measured after 48 hrs by SRB assay; settings: M14, 48 h
[18] = tested on: UACC-257; assay: Antiproliferative activity against human UACC-257 cells assessed as cell growth inhibition measured after 48 hrs by SRB assay; settings: UACC-257, 48 h
[19] = tested on: SK-MEL-5; assay: Antiproliferative activity against human SK-MEL-5 cells assessed as cell growth inhibition measured after 48 hrs by SRB assay; settings: SK-MEL-5, 48 h
[20] = tested on: SK-MEL-28; assay: Antiproliferative activity against human SK-MEL-28 cells assessed as cell growth inhibition measured after 48 hrs by SRB assay; settings: SK-MEL-28, 48 h
[21] = tested on: SK-MEL-2; assay: Antiproliferative activity against human SK-MEL-2 cells assessed as total growth inhibition measured after 48 hrs by SRB assay; settings: SK-MEL-2, 48 h
[22] = tested on: Panel ovarian (Carcinoma cell lines); assay: Antiproliferative activity against human Panel ovarian (Carcinoma cell lines) assessed as cell growth inhibition measured after 48 hrs by SRB assay
[23] = tested on: M14; assay: Antiproliferative activity against human M14 cells assessed as cell growth inhibition measured after 48 hrs by SRB assay; settings: M14, 48 h
[24] = Cytotoxicity against human L132 cells assessed as cell growth inhibition incubated for 48 hrs by MTT assay; type: toxicity, cell-based
[25] = tested on: NSCLC; assay: Antiproliferative activity against human NSCLC cell line assessed as cell growth inhibition measured after 48 hrs by SRB assay
[26] = tested on: Panel CNS (Carcinoma cell lines); assay: Antiproliferative activity against human Panel CNS (Carcinoma cell lines) assessed as cell growth inhibition measured after 48 hrs by SRB assay
[27] = tested on: UACC-62; assay: Antiproliferative activity against human UACC-62 cells assessed as total growth inhibition measured after 48 hrs by SRB assay; settings: UACC-62, 48 h
[28] = tested on: Panel breast (Carcinoma cell lines); assay: Antiproliferative activity against human Panel breast (Carcinoma cell lines) assessed as cell growth inhibition measured after 48 hrs by SRB assay
[29] = tested on: Panel prostate (Carcinoma cell lines); assay: Antiproliferative activity against human Panel prostate (Carcinoma cell lines) assessed as cell growth inhibition measured after 48 hrs by SRB assay
[30] = tested on: Panel melanoma (Carcinoma cell lines); assay: cells; settings: Homo sapiens, 48 h, read-out: INH
[31] = tested on: LOX IMVI; assay: Antiproliferative activity against human LOX IMVI cells assessed as total growth inhibition measured after 48 hrs by SRB assay
[32] = tested on: SK-MEL-28; assay: Antiproliferative activity against human SK-MEL-28 cells assessed as total growth inhibition measured after 48 hrs by SRB assay; settings: SK-MEL-28, 48 h
[33] = tested on: Panel leukemia (Carcinoma cell lines); assay: Antiproliferative activity against human Panel leukemia (Carcinoma cell lines) assessed as cell growth inhibition measured after 48 hrs by SRB assay
[34] = tested on: UACC-62; assay: Antiproliferative activity against human UACC-62 cells assessed as cell growth inhibition measured after 48 hrs by SRB assay; settings: UACC-62, 48 h
[35] = target: Mitogen-activated protein kinase 11 (Homo sapiens, UniProt Q15759); assay: Inhibition of MAPK11 (unknown origin) incubated for 1 hr by qPCR analysis
Chain of Mitogen-activated protein kinase 11 (Q15759 whole entry): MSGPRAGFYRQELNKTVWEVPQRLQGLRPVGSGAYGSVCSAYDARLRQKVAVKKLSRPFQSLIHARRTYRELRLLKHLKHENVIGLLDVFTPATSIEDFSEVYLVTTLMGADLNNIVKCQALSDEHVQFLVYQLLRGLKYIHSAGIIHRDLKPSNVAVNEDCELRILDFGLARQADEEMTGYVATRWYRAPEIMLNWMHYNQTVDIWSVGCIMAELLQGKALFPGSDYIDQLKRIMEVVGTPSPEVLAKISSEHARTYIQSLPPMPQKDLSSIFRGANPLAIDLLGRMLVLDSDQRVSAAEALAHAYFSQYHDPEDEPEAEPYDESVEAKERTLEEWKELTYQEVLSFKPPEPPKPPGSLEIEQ
In short: (§2)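 Competition binding assay. Kinases were either T7-phage-tagged (grown in an E. coli BL21-derived host) or expressed in HEK-293 cells and DNA-tagged. […] Bound kinase was eluted with non-biotinylated ligand and quantified by qPCR.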

[36] = target: Mitogen-activated protein kinase 14 (Homo sapiens, UniProt Q16539); assay: Inhibition of MAPK14 (unknown origin) incubated for 1 hr by qPCR analysis; in short: as §2
Chain of Mitogen-activated protein kinase 14 (Q16539 whole entry): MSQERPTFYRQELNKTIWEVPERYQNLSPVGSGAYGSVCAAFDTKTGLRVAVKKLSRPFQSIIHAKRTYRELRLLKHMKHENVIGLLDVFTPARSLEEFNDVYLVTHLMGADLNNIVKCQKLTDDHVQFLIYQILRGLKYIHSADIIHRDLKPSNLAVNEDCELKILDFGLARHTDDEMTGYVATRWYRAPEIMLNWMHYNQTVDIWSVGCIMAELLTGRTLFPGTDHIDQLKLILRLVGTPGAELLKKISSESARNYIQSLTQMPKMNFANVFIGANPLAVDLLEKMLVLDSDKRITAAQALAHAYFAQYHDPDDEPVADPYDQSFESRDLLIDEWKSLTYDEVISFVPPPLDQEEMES

[37] = target: T1, Receptor-type tyrosine-protein kinase FLT3 (Homo sapiens, UniProt P36888); assay: Inhibition of FLT3 (unknown origin) incubated for 1 hr by qPCR analysis; in short: as §2
T1 sequence (P36888 whole entry): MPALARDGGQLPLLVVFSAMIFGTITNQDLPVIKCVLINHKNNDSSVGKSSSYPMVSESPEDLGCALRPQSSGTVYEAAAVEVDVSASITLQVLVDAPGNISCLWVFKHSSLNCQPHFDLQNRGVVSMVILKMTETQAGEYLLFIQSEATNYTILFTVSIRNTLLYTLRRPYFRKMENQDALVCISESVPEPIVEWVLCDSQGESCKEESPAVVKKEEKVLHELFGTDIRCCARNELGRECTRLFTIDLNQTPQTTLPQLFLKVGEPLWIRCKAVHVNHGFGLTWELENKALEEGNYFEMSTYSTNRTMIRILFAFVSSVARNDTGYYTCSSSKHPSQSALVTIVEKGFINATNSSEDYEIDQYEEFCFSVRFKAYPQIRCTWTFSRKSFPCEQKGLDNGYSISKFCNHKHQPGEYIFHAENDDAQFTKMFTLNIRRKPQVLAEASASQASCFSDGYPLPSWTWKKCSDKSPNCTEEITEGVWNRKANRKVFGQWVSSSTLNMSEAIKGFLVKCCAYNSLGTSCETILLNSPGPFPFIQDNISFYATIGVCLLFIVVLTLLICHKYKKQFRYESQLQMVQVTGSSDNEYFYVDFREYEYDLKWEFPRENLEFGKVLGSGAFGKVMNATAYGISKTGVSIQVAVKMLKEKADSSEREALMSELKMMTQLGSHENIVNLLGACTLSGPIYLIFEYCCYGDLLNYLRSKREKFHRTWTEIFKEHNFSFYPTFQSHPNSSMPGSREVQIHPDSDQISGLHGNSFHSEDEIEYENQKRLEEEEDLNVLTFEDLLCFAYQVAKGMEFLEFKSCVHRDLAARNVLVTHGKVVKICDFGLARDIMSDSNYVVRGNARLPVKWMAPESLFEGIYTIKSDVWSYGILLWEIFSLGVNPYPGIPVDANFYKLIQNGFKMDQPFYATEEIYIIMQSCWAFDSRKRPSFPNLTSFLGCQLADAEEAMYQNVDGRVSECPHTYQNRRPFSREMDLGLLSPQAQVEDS

[38] = target: Homeodomain-interacting protein kinase 1 (Homo sapiens, UniProt Q86Z02); assay: Inhibition of HIPK1 (unknown origin) incubated for 1 hr by qPCR analysis; in short: as §2
[39] = target: Mitogen-activated protein kinase 8 (Homo sapiens, UniProt P45983); assay: Inhibition of MAPK8 (unknown origin) incubated for 1 hr by qPCR analysis; in short: as §2
Chain of Mitogen-activated protein kinase 8 (P45983 whole entry): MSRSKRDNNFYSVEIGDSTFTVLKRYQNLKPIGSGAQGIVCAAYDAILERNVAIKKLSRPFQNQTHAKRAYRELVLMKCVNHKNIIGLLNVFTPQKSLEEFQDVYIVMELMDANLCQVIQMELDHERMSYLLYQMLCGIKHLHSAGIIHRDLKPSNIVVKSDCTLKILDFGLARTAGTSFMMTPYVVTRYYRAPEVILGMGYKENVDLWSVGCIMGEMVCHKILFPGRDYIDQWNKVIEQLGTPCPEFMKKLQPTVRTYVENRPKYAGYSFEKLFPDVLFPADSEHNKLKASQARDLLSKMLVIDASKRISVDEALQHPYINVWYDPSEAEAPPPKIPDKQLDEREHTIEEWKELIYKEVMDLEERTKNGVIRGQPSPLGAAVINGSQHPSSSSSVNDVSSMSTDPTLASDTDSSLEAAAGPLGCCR

[40] = target: Mitogen-activated protein kinase kinase kinase 20 (Homo sapiens, UniProt Q9NYL2); assay: Inhibition of ZAK (unknown origin) incubated for 1 hr by qPCR analysis; in short: as §2
[41] = target: Serine/threonine-protein kinase/endoribonuclease IRE1 (Homo sapiens, UniProt O75460); assay: Inhibition of ERN1 (unknown origin) incubated for 1 hr by qPCR analysis; in short: as §2
Chain of Serine/threonine-protein kinase/endoribonuclease IRE1 (O75460 whole entry): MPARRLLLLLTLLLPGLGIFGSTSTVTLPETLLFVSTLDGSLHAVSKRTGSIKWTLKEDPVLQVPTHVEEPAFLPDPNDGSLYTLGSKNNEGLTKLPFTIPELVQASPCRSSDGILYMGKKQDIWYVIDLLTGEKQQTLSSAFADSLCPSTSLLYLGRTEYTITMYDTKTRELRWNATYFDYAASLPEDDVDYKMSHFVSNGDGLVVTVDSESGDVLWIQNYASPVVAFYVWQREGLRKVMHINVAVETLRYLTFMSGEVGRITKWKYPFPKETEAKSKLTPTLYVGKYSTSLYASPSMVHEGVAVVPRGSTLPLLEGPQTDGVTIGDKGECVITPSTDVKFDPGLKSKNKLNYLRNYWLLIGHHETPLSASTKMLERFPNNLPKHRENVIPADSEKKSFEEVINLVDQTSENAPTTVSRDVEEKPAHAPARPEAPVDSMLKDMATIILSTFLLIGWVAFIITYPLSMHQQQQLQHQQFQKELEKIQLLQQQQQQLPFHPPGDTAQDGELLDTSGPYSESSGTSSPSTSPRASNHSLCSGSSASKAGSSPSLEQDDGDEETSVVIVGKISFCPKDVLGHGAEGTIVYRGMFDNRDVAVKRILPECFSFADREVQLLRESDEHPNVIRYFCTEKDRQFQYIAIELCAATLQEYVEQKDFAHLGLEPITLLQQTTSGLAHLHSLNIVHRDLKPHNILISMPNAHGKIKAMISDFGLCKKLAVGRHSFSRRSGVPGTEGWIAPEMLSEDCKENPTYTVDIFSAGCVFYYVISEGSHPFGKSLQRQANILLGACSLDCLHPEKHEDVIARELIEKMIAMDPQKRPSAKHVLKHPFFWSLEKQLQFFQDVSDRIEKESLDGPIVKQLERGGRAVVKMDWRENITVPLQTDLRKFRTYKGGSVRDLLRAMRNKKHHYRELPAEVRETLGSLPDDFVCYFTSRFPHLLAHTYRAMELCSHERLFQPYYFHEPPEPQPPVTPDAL

[42] = target: Tyrosine-protein kinase ABL1 (Homo sapiens, UniProt P00519); assay: Inhibition of ABL1 (unknown origin) incubated for 1 hr by qPCR analysis
[43] = tested on: Panel colon (Carcinoma cell lines); assay: cells; settings: Homo sapiens, 48 h, read-out: INH

IC50 [4]: 5.98 µM | IC50 [5]: 0.00196 µM | IC50 [7]: 0.00377 µM | IC50 [9]: 0.00633 µM | IC50 [11]: 1.79 µM | IC50 [12]: 8.08 µM | IC50 [14]: 0.49 µM | IC50 [16]: 2.26 µM | IC50 [19]: 0.348 µM | IC50 [20]: 0.24 µM | IC50 [22]: 12.1 µM | IC50 [26]: 16.4 µM | IC50 [28]: 11.9 µM | IC50 [29]: 11.6 µM | IC50 [33]: 11.9 µM
Structure (SMILES): CN1CCCN(CCNc2nccc(-c3c(-c4cccc(O)c4)nc4sccn34)n2)S1(=O)=O
IC50 [1]: 0.036 µM | IC50 [2]: 4.36 µM | TGI [3]: 10.3 µM | TGI [6]: 51.6 µM | IC50 at 48 h [8]: 75.6 µM | TGI [10]: 0.408 µM | selectivity ratio [13]: 2100 | TGI [15]: > 100 µM | TGI [17]: 12.9 µM | IC50 [18]: 8.21 µM | TGI [21]: 7.36 µM | IC50 [23]: 0.174 µM | IC50 at 48 h [24]: 93.6 µM | IC50 [25]: 13.6 µM | TGI [27]: 3.14 µM | inhibition at 10 µM [30]: 84.8% | TGI [31]: 28.2 µM | TGI [32]: 52 µM | IC50 [34]: 0.058 µM

IC50 [5]: 0.006 µM | IC50 [35]: 1.21 µM | IC50 [9]: 0.0027 µM | IC50 [36]: 2.01 µM | IC50 [37]: 1.99 µM | IC50 [38]: 5.13 µM | IC50 [39]: 1.35 µM | IC50 [40]: 7.58 µM | IC50 [41]: 9.54 µM | IC50 [42]: 10.4 µM
Structure (SMILES): O=S(=O)(NCCNc1nccc(-c2c(-c3cccc(O)c3)nc3sccn23)n1)c1ccc(F)cc1

IC50 [5]: 0.19 µM | IC50 [7]: 0.169 µM | IC50 [9]: 0.921 µM
Structure (SMILES): COc1cccc(-c2nc3sccn3c2-c2ccnc(NCCNS(=O)(=O)c3ccc4ccccc4c3)n2)c1
inhibition at 10 µM [43]: 83.1%

IC50 [5]: 21.3 µM | IC50 [7]: 26.6 µM | IC50 [9]: 19.3 µM
Structure (SMILES): COc1ccc(-c2nc3sccn3c2-c2ccnc(NCCNS(=O)(=O)c3ccc(C)cc3)n2)cc1
IC50 at 48 h [8]: 126 µM | IC50 at 48 h [24]: 466 µM

— ChEMBL document CHEMBL5046217, “Discovery of New Imidazo[2,1-b]thiazole Derivatives as Potent Pan-RAF Inhibitors with Promising In Vitro and In Vivo Anti-melanoma Activity” (J Med Chem, 2021)
